Measurements reported in publication PMC2828288 (Journal of medicinal chemistry, 2010).
Like-named read-outs stand apart in the source and are kept apart here.

How the values were obtained:
[1] = system: total brain 2-AG levels; details: upon administration to mice; cited from earlier work
[2] = mice, 20 mg/kg i.p. daily for 6 days; cited from earlier work
[3] = target: T1, FAAH (Mus musculus, UniProt O08914); details: mice, 20 mg/kg intraperitoneally, or 100 mg/kg orally; cited from earlier work
T1 sequence (O08914 1-579): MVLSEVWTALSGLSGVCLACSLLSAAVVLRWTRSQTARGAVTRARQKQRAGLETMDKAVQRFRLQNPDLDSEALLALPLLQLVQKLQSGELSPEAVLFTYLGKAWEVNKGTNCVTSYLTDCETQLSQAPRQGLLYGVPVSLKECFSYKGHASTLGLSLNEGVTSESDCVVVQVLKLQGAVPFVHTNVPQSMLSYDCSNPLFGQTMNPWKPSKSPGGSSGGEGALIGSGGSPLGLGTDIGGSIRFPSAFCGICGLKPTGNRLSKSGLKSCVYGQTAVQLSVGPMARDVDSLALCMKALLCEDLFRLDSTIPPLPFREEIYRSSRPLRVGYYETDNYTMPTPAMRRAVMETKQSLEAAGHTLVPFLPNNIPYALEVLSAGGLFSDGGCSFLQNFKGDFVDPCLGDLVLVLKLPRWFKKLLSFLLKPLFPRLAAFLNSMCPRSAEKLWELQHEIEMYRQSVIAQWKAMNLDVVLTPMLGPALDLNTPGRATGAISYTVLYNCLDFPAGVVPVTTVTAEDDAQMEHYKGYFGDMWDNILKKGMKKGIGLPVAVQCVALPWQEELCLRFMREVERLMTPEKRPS

[4] = system: MAGL; details: mice, 20 mg/kg intraperitoneally, or 100 mg/kg orally; cited from earlier work
[5] = target: T2, NTE (Mus musculus, UniProt Q3TRM4); details: mice, 20 mg/kg intraperitoneally, or 100 mg/kg orally; cited from earlier work
T2 sequence (Q3TRM4 1-1355): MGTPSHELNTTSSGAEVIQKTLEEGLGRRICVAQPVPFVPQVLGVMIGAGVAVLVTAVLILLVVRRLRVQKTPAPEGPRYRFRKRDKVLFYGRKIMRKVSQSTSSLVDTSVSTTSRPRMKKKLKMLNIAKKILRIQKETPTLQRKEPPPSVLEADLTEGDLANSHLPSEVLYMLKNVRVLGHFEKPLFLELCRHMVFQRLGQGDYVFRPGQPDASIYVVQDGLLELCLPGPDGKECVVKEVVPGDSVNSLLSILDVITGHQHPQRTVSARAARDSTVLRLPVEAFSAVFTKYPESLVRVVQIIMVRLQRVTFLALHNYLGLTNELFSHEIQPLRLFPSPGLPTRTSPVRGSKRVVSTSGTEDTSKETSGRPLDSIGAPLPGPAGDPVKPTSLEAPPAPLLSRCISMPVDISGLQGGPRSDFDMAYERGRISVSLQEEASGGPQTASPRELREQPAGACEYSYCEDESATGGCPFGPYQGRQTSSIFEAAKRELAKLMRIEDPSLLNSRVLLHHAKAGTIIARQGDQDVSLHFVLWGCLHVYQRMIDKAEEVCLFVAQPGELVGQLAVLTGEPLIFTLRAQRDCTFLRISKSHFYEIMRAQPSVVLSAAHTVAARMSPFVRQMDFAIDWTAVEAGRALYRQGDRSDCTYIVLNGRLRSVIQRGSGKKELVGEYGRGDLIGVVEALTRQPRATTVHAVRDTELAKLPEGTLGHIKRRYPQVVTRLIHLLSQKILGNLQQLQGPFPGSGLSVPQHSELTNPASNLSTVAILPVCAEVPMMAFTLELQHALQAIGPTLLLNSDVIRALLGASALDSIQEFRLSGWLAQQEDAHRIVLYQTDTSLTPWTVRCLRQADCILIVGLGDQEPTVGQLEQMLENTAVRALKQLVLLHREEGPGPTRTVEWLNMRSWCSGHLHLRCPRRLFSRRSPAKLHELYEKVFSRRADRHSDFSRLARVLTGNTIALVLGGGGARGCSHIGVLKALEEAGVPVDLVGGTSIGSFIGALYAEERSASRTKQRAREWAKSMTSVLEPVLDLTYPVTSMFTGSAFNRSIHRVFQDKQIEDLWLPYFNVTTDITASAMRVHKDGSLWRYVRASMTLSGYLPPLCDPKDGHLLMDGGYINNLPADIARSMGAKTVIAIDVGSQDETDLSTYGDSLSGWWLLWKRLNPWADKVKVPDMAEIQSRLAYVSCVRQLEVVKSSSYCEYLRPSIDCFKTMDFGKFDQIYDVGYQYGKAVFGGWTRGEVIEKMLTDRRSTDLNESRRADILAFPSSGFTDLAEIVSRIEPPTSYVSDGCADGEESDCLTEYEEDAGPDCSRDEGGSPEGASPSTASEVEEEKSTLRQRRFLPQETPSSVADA

[6] = target: T1, FAAH; test: FAAH activity after in vivo administration to mice; details: administration to mice at doses that reduced MAGL activity; data not shown
[7] = system: serine hydrolases in the mouse brain membrane proteome; type: biochemical; details: competitive ABPP
Procedure, shortened: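 Mouse brain tissue Dounce-homogenized in PBS pH 7.5, spun at 1,400 × g for 5 min, then at 64,000 × g for 45 min; the membrane pellet was resuspended in PBS by sonication. Proteome at 1 mg/ml was preincubated with test compound at the indicated concentrations for 30 min at 37 °C. FP-rhodamine (1 μM final) was then added for 30 min at 25 °C, followed by SDS-PAGE and in-gel fluorescence scanning.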

[8] = system: MAGL; test: Competitive ABPP; type: biochemical, mouse; details: brain proteome
[9] = target: T2, NTE; test: NTE activity after in vivo administration to mice; details: 20 mg/kg, i.p., data not shown

For `O=C(Oc1ccc([N+](=O)[O-])cc1)N1CCC(C(O)(c2ccc3c(c2)OCO3)c2ccc3c(c2)OCO3)CC1` [Compound 1, 4-nitrophenyl 4-(dibenzo[d][1,3]dioxol-5-yl(hydroxy)methyl)piperidine-1-carboxylate], the “elevation of total brain 2-AG levels” value [1] is listed as over 8 fold.

For `O=C(Oc1ccc([N+](=O)[O-])cc1)N1CCN(Cc2cccc(Oc3ccccc3)c2)CC1` [Compound 2], the “death or overt signs of discomfort on chronic administration” value [2] is listed as “did not produce death or overt signs of discomfort”, the “FAAH blockade in vivo” value [3] is listed as “completely blocked” and the “MAGL blockade in vivo” value [4] is listed as “completely blocked”. The “NTE inhibition in vivo” value [5] was “no inhibition of NTE was observed”.

With `O=C(Oc1ccc([N+](=O)[O-])cc1)N1CCN(C(c2ccc(F)cc2)c2ccc(F)cc2)CC1` [Compound 5] the “FAAH activity in vivo” value [6] was “significantly blocked FAAH activity”.

For `COc1ccc(C(O)(c2ccc(OC)cc2)C2CCN(C(=O)Oc3ccc([N+](=O)[O-])cc3)CC2)cc1` [Compound 6], the “FAAH activity in vivo” value [6] was “significantly blocked FAAH activity”.

In the case of `CN(CCC(c1ccccc1)c1ccccc1)C(=O)Oc1ccc([N+](=O)[O-])cc1` [Compound 9a, 4-nitrophenyl 3,3-diphenylpropyl(methyl)carbamate], the “activity against FAAH, MAGL and other serine hydrolases” value (“activity against FAAH” for short) [7] is reported as “inactive”.

For `CN(C(=O)Oc1ccc([N+](=O)[O-])cc1)C(c1ccccc1)c1ccccc1` [Compound 9b, 4-nitrophenyl benzhydryl(methyl)carbamate], the “activity against FAAH” value [7] was “inactive”.

For `COc1ccc(C(O)(c2ccc(OC)cc2)C2CCN(C(=O)Oc3ccc([N+](=O)[O-])cc3)C2)cc1` (stereo not drawn) [Compound 15, 4-nitrophenyl 3-(hydroxybis(4-methoxyphenyl)methyl)pyrrolidine-1-carboxylate], the “activity against FAAH” value [7] was “inactive”.

In the case of `COc1ccccc1C(O)(c1ccccc1OC)C1CCN(C(=O)Oc2ccc([N+](=O)[O-])cc2)CC1` [Compound 33b, 4-nitrophenyl 4-(hydroxybis(2-methoxyphenyl)methyl)piperidine-1-carboxylate], the “selectivity for MAGL over FAAH” value [8] is reported as ~ 10 fold.

For `COc1ccc(C(O)(c2ccc(OC)c(OC)c2)C2CCN(C(=O)Oc3ccc([N+](=O)[O-])cc3)CC2)cc1OC` [Compound 33c, 4-nitrophenyl 4-(bis(3,4-dimethoxyphenyl)(hydroxy)methyl)piperidine-1-carboxylate], the Selectivity ([8]; MAGL over FAAH (ratio of IC50s)) was over 38 and the “selectivity for MAGL over FAAH” value [8] was 40–400 fold.

With `O=C(Oc1ccc([N+](=O)[O-])cc1)N1CCN(Cc2ccc(-c3ccccc3)s2)CC1` [Compound 36h, 4-nitrophenyl 4-((5-phenylthiophen-2-yl)methyl)piperazine-1-carboxylate] the “NTE inhibition in vivo” value [9] was “inhibited NTE”.

With `O=C(Oc1ccc([N+](=O)[O-])cc1)N1CCN(Cc2cccc(Oc3cc(Cl)cc(Cl)c3)c2)CC1` [Compound 36q, 4-nitrophenyl 4-(3-(3,5-dichlorophenoxy)benzyl)piperazine-1-carboxylate] the “activity against FAAH” value [7] was “unable to inhibit any of the hydrolases”.
